SMILES strings stand for the structures.

Ki data for one compound are collected here from ChEMBL document CHEMBL1132360, “N-Substituted (2,3-dihydro-1,4-benzodioxin-2-yl)methylamine derivatives as D(2) antagonists/5-HT(1A) partial agonists with potential as atypical antipsychotic agents” (J Med Chem, 1999).

The target in assay [1] is T1, 5-hydroxytryptamine receptor 1A (Homo sapiens, UniProt P08908).
T1 sequence (P08908 whole entry): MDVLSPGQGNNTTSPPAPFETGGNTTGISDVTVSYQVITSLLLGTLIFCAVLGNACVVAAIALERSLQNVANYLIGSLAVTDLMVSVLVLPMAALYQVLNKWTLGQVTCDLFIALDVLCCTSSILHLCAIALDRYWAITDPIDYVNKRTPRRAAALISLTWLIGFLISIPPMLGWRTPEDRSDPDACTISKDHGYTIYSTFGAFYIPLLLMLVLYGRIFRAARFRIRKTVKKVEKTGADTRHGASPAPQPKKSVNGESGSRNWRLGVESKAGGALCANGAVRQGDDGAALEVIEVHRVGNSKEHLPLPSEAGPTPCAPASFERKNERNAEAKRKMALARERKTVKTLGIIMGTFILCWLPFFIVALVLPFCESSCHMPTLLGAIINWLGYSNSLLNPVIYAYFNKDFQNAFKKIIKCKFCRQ
As to the kind of experiment: The compound was tested for binding affinity against 5-hydroxytryptamine 1A receptor receptor.

Assay [2] has as its target 5-hydroxytryptamine receptor 2A (Rattus norvegicus, UniProt P14842). As to the kind of experiment: The compound was tested for binding affinity against 5-hydroxytryptamine 2A receptor.
For assay [3], the target named is T2, Adrenergic receptor alpha-1 (Homo sapiens, UniProt P35348+P25100+P35368).
T2 sequence (P35348 whole entry): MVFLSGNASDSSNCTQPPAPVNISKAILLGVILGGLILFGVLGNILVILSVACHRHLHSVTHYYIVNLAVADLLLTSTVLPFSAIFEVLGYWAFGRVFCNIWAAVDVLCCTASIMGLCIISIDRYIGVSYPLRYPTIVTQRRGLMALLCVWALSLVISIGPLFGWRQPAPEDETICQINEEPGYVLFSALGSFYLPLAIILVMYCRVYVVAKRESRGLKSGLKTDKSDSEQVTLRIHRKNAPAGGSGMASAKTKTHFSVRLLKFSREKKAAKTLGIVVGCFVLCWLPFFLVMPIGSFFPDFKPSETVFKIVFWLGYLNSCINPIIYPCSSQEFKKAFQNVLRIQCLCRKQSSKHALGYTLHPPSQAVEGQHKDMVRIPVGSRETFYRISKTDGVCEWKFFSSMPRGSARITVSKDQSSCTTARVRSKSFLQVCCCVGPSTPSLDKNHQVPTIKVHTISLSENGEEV
T2 sequence (P25100 whole entry): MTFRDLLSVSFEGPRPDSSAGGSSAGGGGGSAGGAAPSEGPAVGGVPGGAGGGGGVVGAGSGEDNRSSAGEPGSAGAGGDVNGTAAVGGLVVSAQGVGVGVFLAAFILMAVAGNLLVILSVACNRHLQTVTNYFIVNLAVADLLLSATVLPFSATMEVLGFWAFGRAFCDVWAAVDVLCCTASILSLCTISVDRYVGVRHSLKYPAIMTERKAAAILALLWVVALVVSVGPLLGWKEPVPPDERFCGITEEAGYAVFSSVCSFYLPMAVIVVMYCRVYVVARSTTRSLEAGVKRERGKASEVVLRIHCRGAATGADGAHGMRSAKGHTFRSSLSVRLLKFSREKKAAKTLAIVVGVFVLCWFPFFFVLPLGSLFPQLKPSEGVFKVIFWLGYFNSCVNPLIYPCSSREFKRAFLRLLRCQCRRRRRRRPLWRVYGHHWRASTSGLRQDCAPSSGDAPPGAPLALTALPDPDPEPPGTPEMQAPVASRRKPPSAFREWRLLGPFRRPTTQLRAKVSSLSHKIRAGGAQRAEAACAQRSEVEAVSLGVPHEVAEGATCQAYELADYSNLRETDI
T2 sequence (P35368 whole entry): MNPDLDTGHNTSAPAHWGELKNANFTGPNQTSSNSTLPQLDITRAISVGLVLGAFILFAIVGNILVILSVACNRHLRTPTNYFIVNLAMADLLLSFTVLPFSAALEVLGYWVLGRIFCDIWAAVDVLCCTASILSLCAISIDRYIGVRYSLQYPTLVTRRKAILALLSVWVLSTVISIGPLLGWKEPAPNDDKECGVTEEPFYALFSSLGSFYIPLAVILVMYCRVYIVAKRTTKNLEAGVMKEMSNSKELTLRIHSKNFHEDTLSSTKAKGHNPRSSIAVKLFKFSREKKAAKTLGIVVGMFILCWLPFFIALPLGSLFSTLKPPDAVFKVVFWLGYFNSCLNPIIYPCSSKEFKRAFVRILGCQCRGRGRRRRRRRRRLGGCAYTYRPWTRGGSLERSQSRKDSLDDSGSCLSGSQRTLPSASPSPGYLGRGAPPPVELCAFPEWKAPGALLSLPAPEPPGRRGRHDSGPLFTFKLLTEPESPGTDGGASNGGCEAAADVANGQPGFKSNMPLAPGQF
As to the kind of experiment: Binding affinity towards Alpha-1 adrenergic receptor in human cortex membranes. It counts as cell membranes.

Assay [4] has as its target T2, Adrenergic receptor alpha-1. As to the kind of experiment: The compound was tested for binding affinity against human Alpha-1 adrenergic receptor. It counts as protein assay. Put shortly: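 Postmortem human cortex membranes, stored at −80 °C, assayed in 50 mM Tris-HCl pH 7.6. Incubated with 0.1 nM [3H]prazosin for 30 min at 30 °C, test agent at 10^-6 M or 10 concentrations; 5 μM phentolamine for nonspecific binding. IC50 by curve fitting, converted to Ki (Cheng–Prusoff).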

For assay [5], the target named is T3, Alpha-2A adrenergic receptor (Rattus norvegicus, UniProt P22909).
T3 sequence (P22909 whole entry): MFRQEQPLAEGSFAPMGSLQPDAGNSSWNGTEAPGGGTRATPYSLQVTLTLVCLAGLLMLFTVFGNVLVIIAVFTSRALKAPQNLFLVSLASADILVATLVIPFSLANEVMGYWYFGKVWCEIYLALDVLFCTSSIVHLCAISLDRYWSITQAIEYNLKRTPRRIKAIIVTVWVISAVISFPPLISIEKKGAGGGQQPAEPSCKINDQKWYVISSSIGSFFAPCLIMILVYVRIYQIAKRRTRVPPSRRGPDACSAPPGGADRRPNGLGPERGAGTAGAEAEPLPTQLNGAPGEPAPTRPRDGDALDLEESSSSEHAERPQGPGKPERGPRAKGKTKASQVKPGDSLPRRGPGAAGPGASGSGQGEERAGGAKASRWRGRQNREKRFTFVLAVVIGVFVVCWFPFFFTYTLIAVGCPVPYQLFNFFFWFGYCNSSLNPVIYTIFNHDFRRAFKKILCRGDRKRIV
As to the kind of experiment: The compound was tested for binding affinity against alpha-2D adrenergic receptor.

Another assay addresses D(3) dopamine receptor (Homo sapiens, UniProt P35462). As to the kind of experiment: The compound was tested for binding affinity against human Dopamine receptor D3.
A further assay addresses D(1B) dopamine receptor (Homo sapiens, UniProt P21918). As to the kind of experiment: The compound was tested for binding affinity against human Dopamine receptor D5.
The next assay deals with Histamine H1 receptor (Rattus norvegicus, UniProt P31390). As to the kind of experiment: The compound was tested for binding affinity against H1 receptor.
Sequence of Histamine H1 receptor (P31390 whole entry): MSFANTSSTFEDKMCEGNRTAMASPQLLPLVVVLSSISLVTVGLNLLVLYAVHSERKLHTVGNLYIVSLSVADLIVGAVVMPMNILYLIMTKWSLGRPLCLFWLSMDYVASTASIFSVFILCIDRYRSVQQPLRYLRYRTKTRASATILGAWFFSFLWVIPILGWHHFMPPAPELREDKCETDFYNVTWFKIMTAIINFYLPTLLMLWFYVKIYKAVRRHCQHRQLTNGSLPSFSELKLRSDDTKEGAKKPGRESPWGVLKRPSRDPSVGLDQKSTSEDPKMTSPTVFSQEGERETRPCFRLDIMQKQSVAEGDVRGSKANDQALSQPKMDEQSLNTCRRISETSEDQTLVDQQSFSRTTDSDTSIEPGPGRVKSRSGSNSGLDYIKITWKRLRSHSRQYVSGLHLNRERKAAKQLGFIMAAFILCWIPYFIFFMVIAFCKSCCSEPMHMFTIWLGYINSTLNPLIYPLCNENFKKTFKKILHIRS

Sequence of D(1B) dopamine receptor (P21918 whole entry): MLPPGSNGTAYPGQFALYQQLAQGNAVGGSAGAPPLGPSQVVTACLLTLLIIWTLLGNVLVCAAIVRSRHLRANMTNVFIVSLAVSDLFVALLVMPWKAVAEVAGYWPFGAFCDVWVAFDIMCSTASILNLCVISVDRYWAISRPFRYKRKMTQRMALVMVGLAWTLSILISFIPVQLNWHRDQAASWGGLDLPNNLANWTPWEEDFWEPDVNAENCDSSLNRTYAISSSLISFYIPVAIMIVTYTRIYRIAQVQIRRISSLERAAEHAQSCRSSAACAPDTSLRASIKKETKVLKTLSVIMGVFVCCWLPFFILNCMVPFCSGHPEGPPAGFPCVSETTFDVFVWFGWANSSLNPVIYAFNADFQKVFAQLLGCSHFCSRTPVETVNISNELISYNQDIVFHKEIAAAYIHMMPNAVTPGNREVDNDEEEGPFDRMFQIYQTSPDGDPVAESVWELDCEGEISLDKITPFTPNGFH
Sequence of D(3) dopamine receptor (P35462 whole entry): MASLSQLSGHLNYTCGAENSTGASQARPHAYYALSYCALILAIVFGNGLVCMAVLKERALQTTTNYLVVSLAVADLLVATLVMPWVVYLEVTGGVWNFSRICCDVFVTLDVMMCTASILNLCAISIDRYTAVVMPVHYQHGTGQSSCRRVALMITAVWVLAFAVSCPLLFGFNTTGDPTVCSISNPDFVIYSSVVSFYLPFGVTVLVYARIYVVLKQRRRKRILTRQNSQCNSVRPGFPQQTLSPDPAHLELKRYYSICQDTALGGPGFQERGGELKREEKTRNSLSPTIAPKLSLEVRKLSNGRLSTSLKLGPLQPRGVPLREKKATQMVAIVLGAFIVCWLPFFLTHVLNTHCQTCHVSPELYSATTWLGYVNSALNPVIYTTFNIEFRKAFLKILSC
Sequence of 5-hydroxytryptamine receptor 2A (P14842 whole entry): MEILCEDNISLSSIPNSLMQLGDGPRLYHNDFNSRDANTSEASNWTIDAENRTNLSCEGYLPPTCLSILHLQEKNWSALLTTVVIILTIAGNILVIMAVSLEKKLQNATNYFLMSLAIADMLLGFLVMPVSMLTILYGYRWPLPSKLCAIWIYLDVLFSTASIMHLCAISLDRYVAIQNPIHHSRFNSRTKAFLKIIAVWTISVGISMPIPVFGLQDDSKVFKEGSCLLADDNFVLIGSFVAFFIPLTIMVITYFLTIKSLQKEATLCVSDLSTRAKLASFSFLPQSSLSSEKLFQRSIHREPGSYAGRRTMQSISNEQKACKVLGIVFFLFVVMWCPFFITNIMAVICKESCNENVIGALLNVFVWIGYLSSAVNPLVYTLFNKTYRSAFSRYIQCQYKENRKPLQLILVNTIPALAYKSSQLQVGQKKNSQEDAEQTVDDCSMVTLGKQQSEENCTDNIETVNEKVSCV

For orientation: Ki means the equilibrium dissociation constant of an inhibitor or competing ligand from its target. High values mean a looser hold on the target, low ones a stronger hold on the target. In the case of `COc1ccccc1N1CCC(CNCC2COc3ccc(Cl)cc3O2)CC1` (stereo not drawn), the inhibition constant (Ki) in assay [1] is 3.6 nM; in assay [2], greater than 500 nM; in assay [3], 53 nM; in assay [4], 181 nM; in assay [5] it was greater than 500 nM; on D(3) dopamine receptor, 1.6 nM. Besides, the inhibition constant Ki on D(1B) dopamine receptor and at Histamine H1 receptor was greater than 1000 nM in each case.
